Assay results from article PMC5484535 (Bioorganic & medicinal chemistry, 2016).

How the values were obtained:
PANC-1 = experiment: Anti-proliferation in PANC-1 pancreatic cancer cells; type: cell-based; settings: Homo sapiens, PANC-1, read-out: Cellular IC50s Pancreas PANC-1
URMC6 = experiment: Anti-proliferation in URMC6 renal cell carcinoma cells; type: cell-based; settings: read-out: Cellular IC50s Kidney URMC6
SW156 = experiment: Anti-proliferation in SW156 renal cell carcinoma cells; type: cell-based; settings: read-out: Cellular IC50s Kidney SW156
TAK1 [1] = target: T1, TAK1 (Homo sapiens, UniProt O43318); experiment: Competitive pulldown of TAK1 with biotinylated probe 27 in H358 and H23 cells; type: cell-based; settings: 6 h, washout, lysate + 1 μM 27; for blocking of labeling of TAK1 by 27: 10 μM compound; for labeling of TAK1 by 27 after pre-treatment of cells: 1 μM compound; for effect on labeling of TAK1 by 27: 1 or 10 μM compound
T1 sequence (O43318 1-606): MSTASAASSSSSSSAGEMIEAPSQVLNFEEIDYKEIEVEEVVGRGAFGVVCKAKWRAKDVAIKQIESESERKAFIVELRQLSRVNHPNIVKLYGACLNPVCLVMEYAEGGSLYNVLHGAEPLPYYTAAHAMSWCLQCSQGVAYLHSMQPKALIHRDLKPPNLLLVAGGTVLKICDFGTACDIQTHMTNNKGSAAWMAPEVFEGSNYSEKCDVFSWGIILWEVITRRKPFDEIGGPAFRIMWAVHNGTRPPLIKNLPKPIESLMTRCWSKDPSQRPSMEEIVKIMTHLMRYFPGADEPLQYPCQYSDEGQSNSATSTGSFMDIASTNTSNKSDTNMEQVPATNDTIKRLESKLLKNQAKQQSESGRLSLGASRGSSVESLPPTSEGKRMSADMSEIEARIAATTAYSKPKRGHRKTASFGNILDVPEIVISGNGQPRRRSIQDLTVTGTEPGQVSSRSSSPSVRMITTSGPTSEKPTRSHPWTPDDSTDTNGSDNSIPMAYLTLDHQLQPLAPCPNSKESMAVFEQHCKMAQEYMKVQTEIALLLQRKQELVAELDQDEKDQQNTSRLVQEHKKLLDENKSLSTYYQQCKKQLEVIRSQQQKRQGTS
How it was run: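 H358 and H23 NSCLC cells (KRAS G12C) were exposed to test compound at 1 or 10 μM for 6 h. Drug medium was removed, and cells were rinsed twice with cold PBS and lysed in MPER buffer. Lysates were incubated overnight at 4 °C with 1 μM biotinylated probe and pulled down on streptavidin beads. Recovered TAK1 was detected by immunoblotting.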

H358 cells = experiment: Anti-proliferation in H358 NSCLC cells; type: cell-based; settings: 72 h, in words
How it was run: (§1)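 Cells seeded at 2000 cells/well and left 48 h before drug addition at varying doses. After 72 h incubation, viability was read by CellTiter-Glo luminescence. Growth-inhibition IC50 values were calculated from dose-response curves.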

[2] = test system: synovial fibroblasts from an RA patient (RA2159); experiment: FGF-basic secretion by TNFα-activated RA synovial fibroblasts; type: cell-based, human; settings: TNFα-activated SF
How it was run: (§2)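 Primary human RA synovial fibroblasts (lot RA2159) were seeded at 1000 cells/well, grown ~24 h, then starved overnight and ~4 h in 0.1% BSA. Pooled supernatants (duplicates) were diluted 1:3 for 48-analyte Luminex measurement and iMLR modeling.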

[3] = test system: synovial fibroblasts from an RA patient (RA2159); experiment: Cytokine secretion by activated RA synovial fibroblasts; type: cell-based, human; settings: TNFα, IL-1α or Poly(I:C) activation
How it was run: as §2

H23 cells = experiment: Anti-proliferation in H23 NSCLC cells; type: cell-based; settings: 72 h, in words
How it was run: as §1

KRAS^G12D Ba/F3 cells = experiment: Anti-proliferation in KRAS^G12D Ba/F3 cells; type: cell-based; settings: 2 vs 8, 25 vs 26
[4] = test system: synovial fibroblasts from an RA patient (RA2159); settings: TNFα but not IL-1α or Poly(I:C) ref 24; cited from earlier work
panel of 456 kinases = experiment: KinomeScan ATP-site competition binding panel; settings: 1 and 10 μM
ZAP70 = target: T2, ZAP70 (Homo sapiens, UniProt P43403); experiment: KiNativ live-cell profiling in SK-CO-1 cells; type: binding; settings: read-out: Inhibition (%) ZAP70
T2 sequence (P43403 1-619): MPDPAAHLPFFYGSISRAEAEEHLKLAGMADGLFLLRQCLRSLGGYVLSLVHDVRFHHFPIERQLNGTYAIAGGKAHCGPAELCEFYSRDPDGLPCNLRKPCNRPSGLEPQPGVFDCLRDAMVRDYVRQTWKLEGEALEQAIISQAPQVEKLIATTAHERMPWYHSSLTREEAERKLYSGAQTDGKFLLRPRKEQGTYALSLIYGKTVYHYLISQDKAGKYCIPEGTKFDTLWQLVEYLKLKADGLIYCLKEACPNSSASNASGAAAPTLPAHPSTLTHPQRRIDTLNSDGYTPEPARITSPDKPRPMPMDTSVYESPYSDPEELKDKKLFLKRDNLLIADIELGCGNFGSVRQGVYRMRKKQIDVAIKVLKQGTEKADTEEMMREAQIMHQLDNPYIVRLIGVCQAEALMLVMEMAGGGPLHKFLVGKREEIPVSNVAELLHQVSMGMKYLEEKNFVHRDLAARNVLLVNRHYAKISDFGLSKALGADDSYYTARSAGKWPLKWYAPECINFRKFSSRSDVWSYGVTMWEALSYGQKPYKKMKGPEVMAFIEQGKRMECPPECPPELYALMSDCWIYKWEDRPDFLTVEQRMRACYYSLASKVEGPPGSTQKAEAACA

MAP2K6 = target: T3, MAP2K6 (Homo sapiens, UniProt P52564); experiment: KiNativ live-cell profiling in SK-CO-1 cells; type: binding; settings: read-out: Inhibition (%) MAP2K6
T3 sequence (P52564 1-334): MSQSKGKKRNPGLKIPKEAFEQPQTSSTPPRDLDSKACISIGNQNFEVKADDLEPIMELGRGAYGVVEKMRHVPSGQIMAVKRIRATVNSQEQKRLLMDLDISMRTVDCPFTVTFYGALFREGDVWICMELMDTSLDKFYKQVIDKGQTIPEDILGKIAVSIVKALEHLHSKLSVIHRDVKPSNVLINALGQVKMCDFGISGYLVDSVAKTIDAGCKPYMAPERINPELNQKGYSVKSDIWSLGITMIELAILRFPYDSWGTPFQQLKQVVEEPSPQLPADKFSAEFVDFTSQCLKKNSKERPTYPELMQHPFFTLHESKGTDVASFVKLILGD

[5] = test system: SW620, SK-CO-1, PANC-1, AsPc-1, SW156, URMC6; experiment: Anti-proliferation across six colon, pancreas and kidney cancer lines; type: cell-based; settings: read-out: IC50 values against all lines except PANC-1
MAP2K5 = target: T4, MAP2K5 (Homo sapiens, UniProt Q13163); experiment: KiNativ live-cell profiling in SK-CO-1 cells; type: binding; settings: read-out: Inhibition (%) MAP2K5
T4 sequence (Q13163 1-448): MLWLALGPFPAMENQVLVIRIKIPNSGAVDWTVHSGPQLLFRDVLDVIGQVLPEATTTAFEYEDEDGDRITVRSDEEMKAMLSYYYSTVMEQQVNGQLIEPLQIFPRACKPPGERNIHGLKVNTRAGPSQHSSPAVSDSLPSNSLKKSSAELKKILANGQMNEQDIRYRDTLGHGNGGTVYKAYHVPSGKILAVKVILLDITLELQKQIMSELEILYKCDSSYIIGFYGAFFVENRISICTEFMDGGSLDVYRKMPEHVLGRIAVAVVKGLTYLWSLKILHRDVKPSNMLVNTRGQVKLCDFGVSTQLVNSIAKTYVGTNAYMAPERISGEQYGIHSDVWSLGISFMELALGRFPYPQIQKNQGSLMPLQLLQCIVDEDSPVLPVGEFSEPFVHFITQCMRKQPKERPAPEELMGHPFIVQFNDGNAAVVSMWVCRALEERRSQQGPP

TAK1 [6] = target: T1, TAK1; experiment: KiNativ live-cell profiling in SK-CO-1 cells; type: binding; settings: 1 μM
ARAF = target: T5, ARAF (Homo sapiens, UniProt P10398); experiment: KiNativ live-cell profiling in SK-CO-1 cells; type: binding; settings: read-out: Inhibition (%) ARAF
T5 sequence (P10398 1-606): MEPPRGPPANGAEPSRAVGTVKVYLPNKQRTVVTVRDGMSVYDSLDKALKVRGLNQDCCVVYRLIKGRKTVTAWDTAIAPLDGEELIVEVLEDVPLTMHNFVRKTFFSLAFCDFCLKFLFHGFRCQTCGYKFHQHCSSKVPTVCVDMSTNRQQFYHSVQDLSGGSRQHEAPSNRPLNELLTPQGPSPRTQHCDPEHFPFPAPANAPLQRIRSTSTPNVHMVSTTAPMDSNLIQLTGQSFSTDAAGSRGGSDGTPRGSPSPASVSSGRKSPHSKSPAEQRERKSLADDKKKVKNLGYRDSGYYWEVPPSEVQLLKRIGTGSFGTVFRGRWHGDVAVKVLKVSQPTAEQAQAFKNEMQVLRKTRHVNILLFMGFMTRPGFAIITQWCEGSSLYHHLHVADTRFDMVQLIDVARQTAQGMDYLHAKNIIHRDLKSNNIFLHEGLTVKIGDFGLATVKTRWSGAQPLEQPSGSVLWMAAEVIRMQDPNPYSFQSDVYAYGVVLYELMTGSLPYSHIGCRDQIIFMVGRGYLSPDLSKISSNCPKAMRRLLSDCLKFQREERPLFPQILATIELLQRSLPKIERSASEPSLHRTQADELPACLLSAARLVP

SMILES: Cn1cnc2c(F)c(Nc3ccc(Br)cc3Cl)c(C(=O)NOCCO)cc21 [AZD]
- IC50 (PANC-1): > 100 µM
- IC50 (URMC6): > 100 µM
- IC50 (SW156): > 100 µM

SMILES: CC(C)Nc1cc(-c2c[nH]c(C(=O)N[C@H](CO)c3cccc(Cl)c3)c2)c(Cl)cn1 [BVD]
- IC50 (PANC-1): > 100 µM
- IC50 (URMC6): > 100 µM

SMILES: C=CC(=O)Nc1ccccc1Oc1nc(Nc2ccc(N3CCN(C)CC3)cc2)ncc1Cl [Compound 2]
- blocking of labeling of TAK1 by 27 (TAK1 [1]): only partially blocked labeling of TAK1
- anti-proliferative effect, H358 (H358 cells): potent against both lines at very low concentrations
- potentiation of FGF-basic secretion induced by TNFα [2]: potentiated FGF-basic secretion
- normalization of induced cytokine secretion ([3]; 3 μM): normalized cytokine secretion
- anti-proliferative effect, H23 (H23 cells): potent against both lines at very low concentrations
- fold more potent than non-covalent counterpart against KRAS^G12D Ba/F3 cells (KRAS^G12D Ba/F3 cells): approximately 6 fold

SMILES: COc1cc(O)c2c(c1)/C=C/C[C@H](O)[C@H](O)C(=O)/C=C\C[C@H](C)OC2=O [Compound 5Z7, 5Z-7-oxozeaenol, reference compound]
- labeling of TAK1 by 27 after pre-treatment of cells (TAK1 [1]): did not label TAK1
- secretion of FGF-basic in SF activated by TNFα [4]: elevated secretion of fibroblast growth factor-basic
- KinomeScan inhibition score (panel of 456 kinases): strong inhibition score against many kinases other than TAK1
- normalization of induced cytokine secretion ([3]; 0.6 μM): fully normalizing induced cytokine secretion

SMILES: C=CC(=O)Nc1ccccc1Nc1nc(Nc2ccc(N3CCN(C)CC3)cc2)ncc1Cl [Compound 5]
- inhibition at 1 µM (ZAP70): -26.6%
- labeling of TAK1 by 27 after pre-treatment of cells (TAK1 [1]): did not label TAK1
- inhibition at 1 µM (MAP2K6): -43.1%
- IC50 [5]: 0.029 to 0.083 µM
- anti-proliferative effect, H358 (H358 cells): potent against both lines at very low concentrations
- potentiation of FGF-basic secretion induced by TNFα [2]: potentiated FGF-basic secretion
- normalization of induced cytokine secretion ([3]; 0.6 μM): fully normalizing induced cytokine secretion
- anti-proliferative effect, H23 (H23 cells): potent against both lines at very low concentrations

SMILES: CCC(=O)Nc1ccccc1Oc1nc(Nc2ccc(N3CCN(C)CC3)cc2)ncc1Cl [Compound 8]
- effect on labeling of TAK1 by 27 (TAK1 [1]): did not have a measurable effect
- normalization of induced cytokine secretion ([3]; 3 μM): virtually inactive

SMILES: CCC(=O)Nc1ccccc1Nc1nc(Nc2ccc(N3CCN(C)CC3)cc2)ncc1Cl [Compound 9]
- effect on labeling of TAK1 by 27 (TAK1 [1]): did not have a measurable effect

SMILES: CN1CCN(c2ccc(Nc3ncc(Cl)c(Nc4ccccc4NC(=O)CCl)n3)cc2)CC1 [Compound 10]
- blocking of labeling of TAK1 by 27 (TAK1 [1]): only partially blocked labeling of TAK1
- anti-proliferative effect, H358 (H358 cells): potent against both lines at very low concentrations
- anti-proliferative effect, H23 (H23 cells): potent against both lines at very low concentrations

SMILES: C=CC(=O)Oc1ccccc1Nc1nc(Nc2cccc(N3CCOCC3)c2)ncc1Cl [Compound 20]
- blocking of labeling of TAK1 by 27 (TAK1 [1]): only partially blocked labeling of TAK1

SMILES: C=CC(=O)Nc1ccccc1Oc1nc(Nc2cnn(C(F)F)c2)ncc1Cl [Compound 23]
- blocking of labeling of TAK1 by 27 (TAK1 [1]): only partially blocked labeling of TAK1

SMILES: C=CC(=O)Nc1ccccc1Oc1nc(Nc2cnn(CCOC)c2)ncc1Cl [Compound 25]
- blocking of labeling of TAK1 by 27 (TAK1 [1]): only partially blocked labeling of TAK1
- inhibition at 1 µM (MAP2K6): -21.6%
- inhibition at 1 µM (MAP2K5): -59.6%
- binding to TAK1 in KiNativ assay (TAK1 [6]): could not detect binding to TAK1
- inhibition at 1 µM (ARAF): -15.8%
- normalization of induced cytokine secretion ([3]; 3 μM): normalized cytokine secretion

SMILES: CCC(=O)Nc1ccccc1Oc1nc(Nc2cnn(CCOC)c2)ncc1Cl [Compound 26]
- IC50 (PANC-1): > 100 µM
- effect on labeling of TAK1 by 27 (TAK1 [1]): did not have a measurable effect
- IC50 (SW156): > 100 µM
- normalization of induced cytokine secretion ([3]; 3 μM): virtually inactive

SMILES: CCN1CCN(Cc2ccc(NC(=O)c3ccc(C)c(Oc4ccnc5[nH]ccc45)c3)cc2C(F)(F)F)CC1 [NG25, reference compound]
- effect on labeling of TAK1 by 27 (TAK1 [1]): inhibited TAK1 in an irreversible manner
- anti-proliferative effect, H358 (H358 cells): insufficient to block proliferation at concentrations lower than 5 μM
- normalization of induced cytokine secretion ([3]; 3 μM): normalized cytokine secretion
- anti-proliferative effect, H23 (H23 cells): insufficient to block proliferation at concentrations lower than 5 μM
